Most compounds without a hit are left out; they make up all but 3.8% or so of the library.
KCNK3 inh = human KCNK3 channel inhibition, primary screen | O14649 | CHO-KCNK3 thallium flux, FluxOR fluorescence; stronger effect = lower value | B-score at 10 µM | actives 0.84% (n = 340,000) | AID 602410;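 active = B-score under library mean minus 4 SD, starting fluorescence ratio at most library mean plus 5 SD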;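 note: more negative B-score means stronger inhibition of thallium flux through KCNK3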
hERG rescue = hERG (human) protection from proarrhythmic block | Q12809 | CHO-hERG, FluxOR thallium flux, dofetilide IC70 present | activation (rescue from dofetilide block), less the hit threshold, % at 10 µM | actives 0.51% (n = 310,000) | AID 1511;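 active = activation above the mean of controls blocked by dofetilide plus 5 SD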;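 note: thallium influx through hERG after potassium depolarization seen as dye fluorescence rise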
KCNQ1 inh = blocks the human KCNQ1 potassium channel; P51787; CHO-K1 KCNQ1, FluxOR thallium flux fluorescence; stronger effect = higher value; B-score at 10 µM; actives 1.3% (n = 310,000);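 active = compounds whose thallium flux B-score, printed positive for inhibition, exceeds three library SD while starting fluorescence stays within three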;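 note: channel opened by potassium depolarization with thallium stimulus after 20 min compound exposure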
Kir21 block = blocks the mouse Kir2.1 inward-rectifier potassium channel. P35561. HEK293-Kir2.1, FluxOR thallium flux fluorescence; stronger effect = lower value. B-score at 10 µM. actives 0.85% (n = 310,000);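 active = fluorescence ratio B-score at or below minus 3 SD of library scores, with starting-brightness B-score within 2 SD, cut at about -4.2 in these data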;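 note: channel flux triggered by added potassium and thallium sulfate stimulus; B-score of peak minus minimum fluorescence over baseline after thallium stimulus; more negative B-score means stronger Kir2.1 block with less thallium influx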
KCNK9 inh = human KCNK9 channel inhibition | HEK293 KCNK9, FluxOR thallium flux fluorescence; stronger effect = lower value | B-score at 10 µM | actives 1.2% (n = 310,000);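 active = ratio B-score over 3 SD below the library mean, with starting fluorescence within 5 SD of its mean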;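 note: negative B-score means less thallium flux so channel inhibition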
Target sequence (Q9NPC2 whole entry, looked up): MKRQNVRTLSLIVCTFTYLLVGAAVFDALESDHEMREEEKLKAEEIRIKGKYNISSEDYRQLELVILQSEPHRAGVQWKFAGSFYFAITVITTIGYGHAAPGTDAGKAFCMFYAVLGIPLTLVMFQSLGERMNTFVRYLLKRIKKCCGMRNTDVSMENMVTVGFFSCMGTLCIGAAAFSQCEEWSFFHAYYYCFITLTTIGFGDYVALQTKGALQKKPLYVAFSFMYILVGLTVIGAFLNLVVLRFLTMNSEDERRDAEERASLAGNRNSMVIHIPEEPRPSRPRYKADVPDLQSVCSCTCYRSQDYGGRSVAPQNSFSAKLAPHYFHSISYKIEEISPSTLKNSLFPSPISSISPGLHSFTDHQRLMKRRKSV
KCNQ1 act = potentiators or activators of human KCNQ1 potassium channel; B-score at 10 µM; actives 0.35% (n = 310,000); CHO-K1 KCNQ1, thallium flux FluxOR fluorescence; stronger effect = higher value; P51787; AID 2648;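 active = fluorescence ratio B-score, a plate-corrected score, at least three library SD, with initial intensity B-score within 5 SD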
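Medium – assay buffer, equal DMSO in all wells · Material – CHO-K1 cell line with stable KCNQ1 potassium channel expression · Signal – kinetic FluxOR thallium fluorescence, 10-s 1-Hz baseline, 110-s post-stimulus read · Compound – single concentration per compound, DMSO matched to controls · Schedule – 37 °C overnight plating, 90-min dark dye load, 20-min compound pretreatment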
KCNK9 block conf = confirmation of human KCNK9 potassium channel inhibitors. inhibition, % at 10 µM. HEK293 KCNK9 cells, FluxOR thallium flux fluorescence. actives 43% (n = 4,900). shares compounds with KCNK9 inh;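 active = thallium signal inhibited by more than 5 SD of the compound-free buffer control wells, on both duplicate plates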;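 note: 0% = assay buffer control wells without compound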
Kir2-1 spec = tests whether KCNK9 modulators also affect mouse Kir2.1; Kir2.1 cells, FluxOR thallium flux fluorescence; actives 4% (n = 4,900); shares compounds with KCNK9 inh; AID 492993; inhibition, % at 10 µM;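 active = thallium signal drop more than 5 SD beyond the mean of the no-compound control wells, seen in both duplicate plates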;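 note: signal is fluorescence rise after thallium addition divided by baseline fluorescence; plate controls were assay buffer only for no effect and full block by chlorpromazine control for full effect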
KCNK9 uninduced = non-induced cell nonspecific activity of KCNK9 modulators; shares compounds with KCNK9 inh; non-induced KCNK9-HEK293, FluxOR thallium flux; inhibition, % at 10 µM; actives 40% (n = 4,900);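 active = thallium signal drop beyond 5 SD of the untreated control mean, on both duplicate plates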;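 note: plate controls were buffer only IC0 wells for no effect and SID17386958 at its maximal inhibitory level for full effect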
The depositor's hits bear a star; i = inactive; x = no result given.

SMILES | KCNK3 inh | hERG rescue | KCNQ1 inh | Kir21 block | KCNK9 inh | KCNQ1 act | KCNK9 block conf | Kir2-1 spec | KCNK9 uninduced
O=C(CC(c1ccccc1)c1cc(Br)ccc1O)NCc1ccco1 (configuration not stated) | -11* | -17 | i | -2.4 | -11* | i | 48%* | i | i
O=C(N/N=C/c1cccn1-c1ccc(O)cc1)c1cccc2ccccc12 | i | -9 | i | 1 | i | i | x | x | x
COc1ccc(OC)c(C(C[N+](=O)[O-])c2c(C)cc3ccccn23)c1 (configuration not stated) | i | -10 | i | 0.24 | -17* | i | 58%* | i | 28%*
Cc1cc(NC(=O)CCN2C(=O)/C(=C/c3ccccc3Cl)SC2=S)no1 | i | -4 | i | 0.72 | i | i | x | x | x
COc1ccc(S(=O)(=O)NCc2csc(-c3cccnc3)n2)cc1 | i | -15 | i | -1.4 | i | i | x | x | x
Cc1ccc(Cn2c(C3CCCN3c3nc(C)cs3)nc3cc(C(F)(F)F)ccc32)cc1 (configuration not stated) | i | -15 | i | 1.1 | -15* | i | 74%* | i | 56%*
Cc1cccc(N2CCN(Cc3nc(-c4cccc(Oc5ccccc5)c4)oc3C)CC2)n1 | i | -17 | i | 0.85 | i | i | i | i | i
COc1ccc(/C=C2\SC(=S)N(CCC(=O)Nc3ccccc3C(=O)O)C2=O)cc1 | i | -1 | i | -0.16 | i | i | i | i | i
CCCn1nc(NC(=O)COC)c2cc3cc(C)ccc3nc21 | i | -6 | i | 0.3 | i | i | x | x | x
CCN1CCc2c(OCC(=O)N3CCCCC3)cccc2C1=O | i | -12 | i | 0.58 | i | i | x | x | x
Cc1ccc(C(=O)c2coc3c2C(=O)C(=O)c2ccccc2-3)cc1 | i | -9 | i | -0.44 | -9.4* | i | i | i | i
CCn1c(SC)nnc1-c1sc2cc(Cl)ccc2c1Cl | i | -12 | i | 1.5 | -11* | i | 60%* | i | 36%*
Cc1ccc(C)c(C(=O)CCC(=O)Nc2cccnc2)c1 | i | -11 | i | -0.61 | i | i | x | x | x
COc1ccc(Nc2cc(C)nc(N3CCOCC3)n2)cc1 | i | x | x | x | x | x | x | x | x
O=C(CN1CCN(Cc2ccccc2F)CC1)Nc1ccccc1Cl | i | -1 | i | 0.52 | i | i | x | x | x
CCN(C(=O)COc1cc(=O)n(C)c2ccccc12)c1cccc(Cl)c1 | i | -10 | i | -2 | i | i | i | i | i
CCCCSc1nc2ccc(Nc3nc(N4CCOCC4)nc(N4CCOCC4)n3)cc2s1 | i | -6 | i | -0.57 | i | i | x | x | x
Cc1ccc(C)n1-n1cnc2sc(-c3ccccc3)cc2c1=O | i | -8 | i | -2.4 | -14* | i | 44%* | i | 26%*
CN(C)S(=O)(=O)N(CC(=O)N(Cc1ccccc1)Cc1ccccc1)c1ccccc1 | i | -17 | i | 0.01 | i | i | x | x | x
O=S(=O)(c1ccccc1)N1CCN(Cc2ccc(Cl)cc2)CC1 | i | -16 | i | 1.3 | i | i | i | i | i
COc1ccc(-c2csc3ncnc(N4CCN(C(=O)c5ccco5)CC4)c23)cc1 | i | -23 | i | 0.9 | i | i | x | x | x
CC(C)CCC(C)N=Cc1c(O)n(Cc2ccccc2)c(=O)c2ccccc12 (configuration not stated) | i | -6 | i | 0.82 | -13* | i | 74%* | i | 44%*
CCOc1ccccc1NC(=O)Nc1ccc2c(c1)OCO2 | i | -2 | i | -0.25 | i | i | x | x | x
CCOC(=O)[C@@H]1[C@H]2COc3ccccc3[C@@H]2N2C(=O)N(c3ccc(C(F)(F)F)cc3)C(=O)[C@@]12C | i | x | x | x | x | x | x | x | x
CCOc1cc(CN2CCN(c3cccc(C(F)(F)F)c3)CC2)ccc1O | i | -21 | i | -0.96 | i | i | i | i | i
SMILES | KCNK3 inh | hERG rescue | KCNQ1 inh | Kir21 block | KCNK9 inh | KCNQ1 act | KCNK9 block conf | Kir2-1 spec | KCNK9 uninduced
Cc1ccc(S(=O)(=O)Nc2c(C)n(C)n(-c3ccccc3)c2=O)c(C)c1 | i | -3 | i | -0.71 | i | i | x | x | x
c1ccc(CCN(Cc2ccccc2)Cc2nc(C3CC3)no2)cc1 | i | -3 | i | -0.66 | -9.6* | i | i | i | 38%*
Clc1cccc(COn2c(-c3ccc(Cl)cc3Cl)nc3ncccc32)c1 | i | -11 | i | -2.3 | -8.8* | i | 46%* | i | 35%*
O=[N+]([O-])c1ccc(COc2cccc(CNc3ccc(Br)cc3)c2)cc1 | i | -16 | i | 1.2 | -10* | i | i | i | 37%*
COc1ccc(CCNC(=O)Cc2ccsc2)cc1 | i | -12 | i | -1.6 | i | i | x | x | x
CC(C)=CCc1c2c(c(O)c3c(=O)c4c(oc13)-c1cc(O)c(O)cc1OC4C=C(C)C)C=CC(C)(C)O2 (configuration not stated) | x | -6 | i | 1.3 | i | i | x | x | x
Nc1nnc(SCc2ccc([N+](=O)[O-])cc2)s1 | i | -10 | i | -2.4 | i | i | x | x | x
Cc1oc(=O)c(NC(=O)c2cccc(Cl)c2)cc1C(=O)c1ccccc1 | i | -11 | i | -0.75 | i | i | i | i | i
Cc1ccnc(NC(=O)C23CC4CC(CC(C4)C2)C3)c1 | i | -3 | i | -0.33 | i | i | i | i | i
Cc1ccccc1NC(=O)c1sc2nc3c(c(-c4ccco4)c2c1N)CCC3 | i | -12 | i | -0.43 | -8.1* | i | 30%* | i | 26%*
c1ccc(-c2nc3ccccn3c2NCc2ccc3c(c2)OCO3)cc1 | i | -28 | i | 0.9 | i | i | x | x | x
